Experimental data from ChEMBL document CHEMBL1671691 (Antimicrob Agents Chemother, 2010).

What was measured:
Influenza A virus [1] = test: Antiviral activity against Influenza A virus (A/California/04/2009(H1N1)) infected in MDCK cells from ATCC assessed as log reduction in viral titer at 1.6 uM after 24 hrs by immunofluorescent assay; format: functional
Summary of the method: (§1)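 Yield reduction in MDCK-ATCC or MDCK-Mill Hill cells infected at MOI ∼0.01. Adsorption 1 h at 4°C, washed, then DMEM with 2 μg/ml TPCK-trypsin and drug. At 24 h, supernatants were titrated by immunofluorescent focus assay on MDCK cells with anti-NP monoclonals and FITC secondary. Titres as log10 FFU per 100 μl; detection limit <10 FFU. Quadruplicate, mean ± SD.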

Influenza A virus [2] = test: Antiviral activity against Influenza A virus (A/Mexico/4604/2009(H1N1)) infected in MDCK cells from ATCC assessed as log reduction in viral titer at 1.6 uM after 24 hrs by immunofluorescent assay; format: functional; summary of the method: as §1
Influenza A virus [3] = test: Antiviral activity against Influenza A virus (A/California/04/2009(H1N1)) infected in MDCK cells from Mill Hill assessed as log reduction in viral titer at 1.6 uM after 24 hrs by immunofluorescent assay; format: functional; summary of the method: as §1
Influenza A virus [4] = test: Antiviral activity against Influenza A virus (A/Mexico/4604/2009(H1N1)) infected in MDCK cells from Mill Hill assessed as log reduction in viral titer at 1.6 uM after 24 hrs by immunofluorescent assay; format: functional; summary of the method: as §1
Influenza A virus [5] = test: Antiviral activity against sInfluenza A virus (A/California/04/2009(H1N1)) infected in MDCK cells from ATCC assessed as log reduction in viral titer at 4.7 uM after 24 hrs by immunofluorescent assay; format: functional
Summary of the method: (§2)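 MDCK cells (ATCC or Mill Hill) infected with 2009 pandemic H1N1 at MOI ~0.01, 1 h adsorption at 4°C, washed. DMEM with 2 μg/ml TPCK-trypsin plus drug for 24 h at 37°C. Supernatants titrated on MDCK cells by focus formation: methanol/acetic acid fixation, anti-nucleoprotein MAbs, FITC secondary, foci counted. Titre as log10 FFU per 100 μl; detection limit <10 FFU; quadruplicate wells.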

Influenza A virus [6] = test: Antiviral activity against Influenza A virus (A/Mexico/4604/2009(H1N1)) infected in MDCK cells from ATCC assessed as log reduction in viral titer at 4.7 uM after 24 hrs by immunofluorescent assay; format: functional; summary of the method: as §1
Influenza A virus [7] = test: Antiviral activity against sInfluenza A virus (A/Washington/29/2009(H1N1)) infected in MDCK cells from ATCC assessed as log reduction in viral titer at 4.7 uM after 24 hrs by immunofluorescent assay; format: functional, Influenza A virus (A/Washington/29/2009(H1N1)); summary of the method: as §2
Influenza A virus [8] = test: Antiviral activity against Influenza A virus (A/Illinois/10/2009(H1N1)) infected in MDCK cells from ATCC assessed as log reduction in viral titer at 4.7 uM after 24 hrs by immunofluorescent assay; format: functional; summary of the method: as §1
Influenza A virus [9] = test: Antiviral activity against sInfluenza A virus (A/California/04/2009(H1N1)) infected in MDCK cells from Mill Hill assessed as log reduction in viral titer at 4.7 uM after 24 hrs by immunofluorescent assay; format: functional; summary of the method: as §2
Influenza A virus [10] = test: Antiviral activity against Influenza A virus (A/Mexico/4604/2009(H1N1))infected in MDCK cells from Mill Hill assessed as log reduction in viral titer at 4.7 uM after 24 hrs by immunofluorescent assay; format: functional; summary of the method: as §1
Influenza A virus [11] = test: Antiviral activity against sInfluenza A virus (A/Washington/29/2009(H1N1)) infected in MDCK cells from Mill Hill assessed as log reduction in viral titer at 4.7 uM after 24 hrs by immunofluorescent assay; format: functional, Influenza A virus (A/Washington/29/2009(H1N1)); summary of the method: as §2
Influenza A virus [12] = test: Antiviral activity against Influenza A virus (A/Illinois/10/2009(H1N1)) infected in MDCK cells from Mill Hill assessed as log reduction in viral titer at 4.7 uM after 24 hrs by immunofluorescent assay; format: functional; summary of the method: as §1
Influenza A virus [13] = test: Antiviral activity against sInfluenza A virus (A/California/04/2009(H1N1))infected in MDCK cells from ATCC assessed as log reduction in viral titer at 14.2 uM after 24 hrs by immunofluorescent assay; format: functional; summary of the method: as §2
Influenza A virus [14] = test: Antiviral activity against Influenza A virus (A/Mexico/4604/2009(H1N1)) infected in MDCK cells from ATCC assessed as log reduction in viral titer at 14.2 uM after 24 hrs by immunofluorescent assay; format: functional; summary of the method: as §1
Influenza A virus [15] = test: Antiviral activity against sInfluenza A virus (A/Washington/29/2009(H1N1)) infected in MDCK cells from ATCC assessed as log reduction in viral titer at 14.2 uM after 24 hrs by immunofluorescent assay; format: functional, Influenza A virus (A/Washington/29/2009(H1N1)); summary of the method: as §2
Influenza A virus [16] = test: Antiviral activity against Influenza A virus (A/Illinois/10/2009(H1N1)) infected in MDCK cells from ATCC assessed as log reduction in viral titer at 14.2 uM after 24 hrs by immunofluorescent assay; format: functional; summary of the method: as §1
Influenza A virus [17] = test: Antiviral activity against sInfluenza A virus (A/California/04/2009(H1N1)) infected in MDCK cells from Mill Hill assessed as log reduction in viral titer at 14.2 uM after 24 hrs by immunofluorescent assay; format: functional; summary of the method: as §2
Influenza A virus [18] = test: Antiviral activity against Influenza A virus (A/Mexico/4604/2009(H1N1)) infected in MDCK cells from Mill Hill assessed as log reduction in viral titer at 14.2 uM after 24 hrs by immunofluorescent assay; format: functional; summary of the method: as §1
Influenza A virus [19] = test: Antiviral activity against sInfluenza A virus (A/Washington/29/2009(H1N1))) infected in MDCK cells from Mill Hill assessed as log reduction in viral titer at 14.2 uM after 24 hrs by immunofluorescent assay; format: functional, Influenza A virus (A/Washington/29/2009(H1N1)); summary of the method: as §2
Influenza A virus [20] = test: Antiviral activity against Influenza A virus (A/Illinois/10/2009(H1N1)) infected in MDCK cells from Mill Hill assessed as log reduction in viral titer at 14.2 uM after 24 hrs by immunofluorescent assay; format: functional; summary of the method: as §1
Influenza A virus [21] = test: Antiviral activity against sInfluenza A virus (A/California/04/2009(H1N1)) infected in MDCK cells from ATCC assessed as log reduction in viral titer at 42.7 uM after 24 hrs by immunofluorescent assay; format: functional; summary of the method: as §2
Influenza A virus [22] = test: Antiviral activity against Influenza A virus (A/Mexico/4604/2009(H1N1)) infected in MDCK cells from ATCC assessed as log reduction in viral titer at 42.7 uM after 24 hrs by immunofluorescent assay; format: functional; summary of the method: as §1
Influenza A virus [23] = test: Antiviral activity against sInfluenza A virus (A/Washington/29/2009(H1N1)) infected in MDCK cells from ATCC assessed as log reduction in viral titer at 42.7 uM after 24 hrs by immunofluorescent assay; format: functional, Influenza A virus (A/Washington/29/2009(H1N1)); summary of the method: as §2
Influenza A virus [24] = test: Antiviral activity against Influenza A virus (A/Illinois/10/2009(H1N1)) infected in MDCK cells from ATCC assessed as log reduction in viral titer at 42.7 uM after 24 hrs by immunofluorescent assay; format: functional; summary of the method: as §1

NC(=O)c1nc(F)cnc1O [FAVIPIRAVIR]
log10FFU (Influenza A virus [1]): 2.7 | log10FFU (Influenza A virus [2]): 4.4 | log10FFU (Influenza A virus [3]): 4.1 | log10FFU (Influenza A virus [4]): 6.2 | log10FFU (Influenza A virus [5]): 1.8 | log10FFU (Influenza A virus [6]): 3.5 | log10FFU (Influenza A virus [7]): 3.9 | log10FFU (Influenza A virus [8]): 4.4 | log10FFU (Influenza A virus [9]): 3.6 | log10FFU (Influenza A virus [10]): 6.2 | log10FFU (Influenza A virus [11]): 4.7 | log10FFU (Influenza A virus [12]): 3.8 | log10FFU (Influenza A virus [13]): <1 | log10FFU (Influenza A virus [14]): 2.4 | log10FFU (Influenza A virus [15]): 2.2 | log10FFU (Influenza A virus [16]): 3.1 | log10FFU (Influenza A virus [17]): 2.3 | log10FFU (Influenza A virus [18]): 4.6 | log10FFU (Influenza A virus [19]): 3.1 | log10FFU (Influenza A virus [20]): 1.8 | log10FFU (Influenza A virus [21]): <1 | log10FFU (Influenza A virus [22]): 1.8 | log10FFU (Influenza A virus [23]): 1.8 | log10FFU (Influenza A virus [24]): 2.1
